Assay [1] can be described thus: Minimal drug concentration necessary to inhibit incorporation of [3H]thymidine in U937 Leukemia cells. It is filed as functional, cell-based, Homo sapiens.
Assay [2] concerns L1210. As to the kind of experiment: Antitumor activity was tested in BDF1 male mice bearing L1210 Leukemia, at the dose of 70 ug/kg; activity expressed as 30-day survivors. The format is functional, Mus musculus. The gist of the method: (§1)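 Male BDF1 mice, 4-6 weeks old, 6 per group, were given 10⁵ L1210 cells ip on day 0. Drug in DMF was diluted in 30% DMSO/0.5% glucose and given ip on days 1, 5 and 9. %ILS = (T/C − 1) × 100 on median survival of dying animals only; 30-day survivors noted separately. Group weight change was taken from day 0 to the lowest-weight day.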

A short description of assay [3]: Compound was administered to non-tumor bearing female CDF1 mice to estimate Mean corpuscular hemoglobin concentration (MCHC). The format is functional, Mus musculus. The gist of the method:
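Non-tumor-bearing female CDF1 mice, 10 per group, received one ip dose on day 1 (DMSO stock diluted in 30% DMSO/0.5% glucose). Blood was sampled on day 27 for hematology, including MCHC; values are medians of 10 mice.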

Assay [4] is described as follows: Hematological effects in female CDF1 mice RBCs at the dose of 50ug/Kg, in red blood cells. It is filed as functional, Mus musculus, Erythrocyte. The gist of the method: (§2)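 Non-tumour-bearing female CDF1 mice, 10 per group. Drug was dissolved in DMSO, diluted in 30% DMSO/0.5% glucose, and given as a single ip dose on day 1. Blood was sampled on day 27 for WBC, platelet, RBC and MCHC measurements. Values are medians of 10 mice, with saline or vehicle controls.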

In assay [5] the test system is L1210. As to the kind of experiment: Antitumor activity was tested in mice (bearing L1210 leukemia) and body weight change between days 0 and days 12 (when the animal weight was the lowest) was estimated at a dose of 25 ug/kg. It is filed as functional, Mus musculus. The procedure, abridged:
as §1

The test system of assay [6] is Mus musculus. Briefly: Anti tumor activity was tested in mice and percent increase of life span at a dose of 42 ug/kg. The format is functional. The procedure, abridged: as §1
For assay [7], the system named is Mus musculus. Briefly: Hematological effects in female CDF1 mice at the dose of 50ug/Kg, in white blood cells. The format is functional. The gist of the method:
as §2

The test system of assay [8] is L1210. As to the kind of experiment: Antitumor activity in mice bearing L1210 Leukemia at the dose of 30 ug/kg; survivors for 30 days was reported. The format is functional, Mus musculus.
The subject of assay [9] is L1210. Briefly: Antitumor activity was tested in Mice (bearing L1210 leukemia) and body weight change between days 0 and days 12 (when the animal weight was the lowest) was estimated at a dose of 42 ug/kg. The format is functional, Mus musculus. The procedure, abridged:
as §1

Assay [10] is described as follows: Hematological effects in female CDF1 mice platelet cells at the dose of 50ug/Kg, in platelets. The format is functional, Mus musculus. The procedure, abridged: as §2
The subject of assay [11] is L1210. Briefly: Antitumor activity was tested in Mice (bearing L1210 leukemia) and body weight change between days 0 and days 12 (when the animal weight was the lowest) was estimated at a dose of 70 ug/kg. It is filed as functional, Mus musculus. The gist of the method: as §1
Assay [12] deals with L1210. As to the kind of experiment: Antitumor activity was tested in BDF1 male mice bearing L1210 Leukemia, at the dose of 42 ug/kg; survivors for 30 days was reported. The format is functional, Mus musculus. The gist of the method: as §1
Assay [13] concerns Mus musculus. As to the kind of experiment: Antitumor activity was tested in mice and percent increase of life span at a dose of 25 ug/kg was reported. The format is functional.
Assay [14] has as its system Mus musculus. As to the kind of experiment: Anti tumor activity was tested in mice and percent increase of life span at a dose of 70 ug/kg. It is filed as functional. The procedure, abridged: as §1
Assay [15] concerns L1210. Briefly: Antitumor activity was tested in BDF1 male mice bearing L1210 Leukemia, at the dose of 25 ug/kg; survivors for 30 days was reported. The format is functional, Mus musculus. The gist of the method:
as §1

The species entered for assay [16] is Mus musculus. As to the kind of experiment: Antitumor activity in mice bearing L1210 leukemia at a dose of 30 ug / kg. The format is functional. The procedure, abridged:
(§3)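 Female CDF1 mice, 10 per group, got 100 L1210 cells ip on day 0. Drug in DMSO was diluted with 30% DMSO in 0.5% glucose and dosed ip on days 1, 5 and 9. Long-term (60-day) survivors are given as percent of the group.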

The species named for assay [17] is Mus musculus. Briefly: Hematological effects in female CDF1 mice, in red blood cells. It is filed as functional. The gist of the method:
(§4)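 Non-tumor-bearing female CDF1 mice, 10 per group. Drugs were dissolved in DMSO, diluted in 30% DMSO/0.5% glucose, and given as a single ip dose on day 1 (doses per kg). Blood was sampled on day 27 for WBC, platelet, RBC and MCHC counts. Values are medians of 10 mice.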

Assay [18] is filed under the species Mus musculus. Briefly: (§5) Hematological effects in female CDF1 mice at the dose of 30 mg, in white blood cells. It is filed as functional. The gist of the method:
as §4

The species entered for assay [19] is Mus musculus. Briefly: Mean corpuscular hemoglobin concentration (MCHC). The format is functional. The gist of the method: as §2
The species entered for assay [20] is Mus musculus. As to the kind of experiment: Hematological effects in female CDF1 mice, in platelets. It is filed as functional. The procedure, abridged: as §4
The species named for assay [21] is Mus musculus. As to the kind of experiment: Hematological effects in female CDF1 mice at the dose of 30mg, in red blood cells. It is filed as functional. The procedure, abridged:
as §2

The species named for assay [22] is Mus musculus. Briefly: Hematological effects in female CDF1 mice at the dose of 30 mg, in platelet cells. The format is functional. The gist of the method: as §2
The species named for assay [23] is Mus musculus. As to the kind of experiment: (§6) Hematological effects in female CDF1 mice at the dose of […], in red blood cells.
For assay [24], the species on record is Mus musculus. Briefly: animal or person.
The species named for assay [25] is Mus musculus. The description is as §5. The format is functional. The procedure, abridged: as §2
This is another data set of the same source.

The species entered for assay [26] is Mus musculus. Briefly: Antitumor activity in mice bearing B16BL6 melanoma at a dose of 10(ug/mL); survivors for 90 days was reported. It is filed as functional. The procedure, abridged:
(§7)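 B16BL6 cells were cultured as monolayers, and 10⁶ cells were injected ip on day 0 into female BDF1 mice (4-6 weeks, 8 per group). Drug in dimethylacetamide was diluted in DMA/Cremophor/water (1:5:44) and 0.1 mL given ip on days 1, 5 and 9. %ILS came from median survival of dying animals; 90-day survivors were counted; mean weight change covered days 1-10.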

For assay [27], the species on record is Mus musculus. Briefly: Antitumor activity in mice bearing B16BL6 melanoma at a dose of 5(ug/mL); survivors for 90 days was reported. The format is functional. The gist of the method:
as §7

The species named for assay [28] is Mus musculus. As to the kind of experiment: Mean body weight change between days 1 and 10. It is filed as functional. The gist of the method:
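Female BDF1 mice (4-6 weeks old, 8 per group) were inoculated ip with 10⁶ B16BL6 melanoma cells on day 0. Drugs in dimethylacetamide were diluted in DMA:Cremophor:water (1:5:44) and given ip at 0.1 mL on days 1, 5 and 9 (doses per kg). Read-outs were %ILS = (T/C − 1) × 100 on median survival of dying animals only, mean body weight change from day 1 to day 10 (g/mouse), and 90-day survivors.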

Assay [29] is filed under the species Mus musculus. The description is as §6. It is filed as functional. The gist of the method:
as §4

For assay [30], the species on record is Mus musculus. As to the kind of experiment: Hematological effects in female CDF1 mice at the dose of […], in platelets. The format is functional. The procedure, abridged:
as §4

Assay [31] relates to Mus musculus. As to the kind of experiment: Antitumor activity in female CDF1 mice bearing L1210 Leukemia at the dose of 30 ug/kg and survivors (60-day) was expressed. It is filed as functional. The gist of the method:
as §3

SMILES strings stand for the structures.

As a reminder, the IC50 is the point on the concentration scale where inhibition reaches its midpoint. As usually defined, the ILS is how much longer treated animals lived than controls. Read a high ILS as much gain in survival.

In turn, `CC(=O)Nc1ccc2oc(C(=O)Nc3ccc4[nH]c(C(=O)N5CC(CCl)c6c5cc(O)c5ccccc65)cc4c3)cc2c1` (configuration not stated) had an IC50 in assay [1] of 0.4 nM.
For `CC(=O)Nc1ccc2oc(C(=O)Nc3ccc4[nH]c(C(=O)N5CC6CC67C5=CC(=O)c5ccccc57)cc4c3)cc2c1` (configuration not stated), the No. of survivors in the assay on L1210 [2] is listed as 0; in the assay on L1210 [8], 60; in the assay on L1210 [12] it was 1; in the assay on L1210 [15] it was 0. Moreover, the MCHC in assay [3] was 35.5 g/dL. Moreover, the RBC in [4] is listed as 7.81 10e6 ul-1. In addition, the figures for the Weight change in the assay on L1210 [5], with L1210 [9] and with L1210 [11] were 23%, 18% and -15%, respectively. This compound also had an ILS at 0.042 mg/kg with Mus musculus [6] of 80%. Besides, in the assay on Mus musculus [7], the WBC was 13.95 10e3 ul-1. This compound also came in with a concentration for half-maximal inhibition (IC50) in assay [1] of 0.2 nM. The Platelet in assay [10] is recorded as 1.01 10e6 ul-1. Besides, the ILS at 0.025 mg/kg in the assay on Mus musculus [13] stood at 53%. The ILS at 0.07 mg/kg in the assay with Mus musculus [14] was found to be 93%.
In [1], `CC(=O)Nc1ccc2[nH]c(C(=O)N3CC(CCl)c4c3cc(O)c3ccccc43)cc2c1` (configuration not stated) displayed an IC50 of 3 nM.
`CCCC(=O)Nc1ccc2oc(C(=O)Nc3ccc4[nH]c(C(=O)N5CC(CCl)c6c5cc(O)c5ccccc65)cc4c3)cc2c1` (configuration not stated): the Survivors in the assay filed under Mus musculus [16] is on record as 20%. Besides, in assay [1], inhibition was half-maximal at 0.008 nM (IC50).
In the case of `CC(=O)Nc1ccc2[nH]c(/C=C/C(=O)N3CC(CCl)c4c3cc(O)c3ccccc43)cc2c1` (configuration not stated), the IC50 in assay [1] amounted to 0.9 nM.
Regarding `C[S+](C)[O-].OC[C@H]1O[C@H](O)[C@H](O)[C@@H](O)[C@@H]1O`, the RBC in the assay filed under Mus musculus [17] is 8.5 10e6 ul-1. In addition, the WBC in the assay listed under Mus musculus [18] is on record as 12.85 10e3 ul-1. The MCHC in the assay listed under Mus musculus [19] was 34.45 g/dL. In the assay filed under Mus musculus [20], the Platelet is given as 1.16 10e6 ul-1.
Consider `CS(=O)(=O)OCCCCOS(C)(=O)=O` [BUSULFAN], for which the RBC in the assay filed under Mus musculus [21] is on record as 8.45 10e6 ul-1. In the assay filed under Mus musculus [18], the WBC was 7 10e3 ul-1. The Platelet in the assay listed under Mus musculus [22] was 0.71 10e6 ul-1.
As for `O=P1(N(CCCl)CCCl)NCCCO1` (configuration not stated) [CYCLOPHOSPHAMIDE ANHYDROUS], in the assay listed under Mus musculus [23], the RBC was 7.67 10e6 ul-1. The ILS at 0.125 mg/kg in the assay listed under Mus musculus [24] came to 173%. In the assay filed under Mus musculus [25], the WBC is given as 11.22 10e3 ul-1.
With `COc1cccc2c1C(=O)c1c(O)c3c(c(O)c1C2=O)C[C@@](O)(C(=O)CO)C[C@@H]3O[C@H]1C[C@H](N)[C@H](O)[C@H](C)O1` [DOXORUBICIN], the No. of survivors came to 2 in the assay filed under Mus musculus [26] and 0 in the assay filed under Mus musculus [27]. In the assay listed under Mus musculus [28], this compound returned a Weight of 0.5 g.
Turning to `O=c1[nH]cc(F)c(=O)[nH]1` [FLUOROURACIL], the RBC in the assay listed under Mus musculus [21] is on record as 8.82 10e6 ul-1. Also, in the assay filed under Mus musculus [18], the WBC is listed as 12.4 10e3 ul-1. The same compound came in with an MCHC in the assay listed under Mus musculus [19] of 35.4 g/dL. Moreover, the Platelet in the assay listed under Mus musculus [22] is 1.24 10e6 ul-1.
For the compound `CC(=O)O[C@H]1C(=O)[C@@]2(C)[C@H]([C@H](OC(=O)c3ccccc3)[C@]3(O)C[C@H](OC(=O)[C@H](O)[C@@H](NC(=O)c4ccccc4)c4ccccc4)C(C)=C1C3(C)C)[C@]1(OC(C)=O)CO[C@@H]1C[C@@H]2O` [PACLITAXEL], the RBC in the assay filed under Mus musculus [29] was 8.33 10e6 ul-1. The Platelet in the assay filed under Mus musculus [30] is reported as 1.04 10e6 ul-1. Further, the MCHC in the assay filed under Mus musculus [19] was determined as 36.5 g/dL. The compound also displayed a Survivors with Mus musculus [31] of 0%. For the same compound, the WBC in the assay filed under Mus musculus [25] is 13.4 10e3 ul-1.

The values are drawn from ChEMBL document CHEMBL1133719, “Synthesis and preliminary biological evaluations of CC-1065 analogues: effects of different linkers and terminal amides on biological activity” (J Med Chem, 2000).
